Experimental data of several laboratories.
Protocols differ between the studies behind these lines.
PGR: Progesterone receptor (PGR, Homo sapiens, UniProt P06401)
SLCO1B1: Solute carrier organic anion transporter family member 1B1 (SLCO1B1, Homo sapiens, UniProt Q9Y6L6)
CHRM1: Muscarinic acetylcholine receptor M1 (CHRM1, Homo sapiens, UniProt P11229)

| SMILES | target | assay | system | conditions | quantity | value |
| --- | --- | --- | --- | --- | --- | --- |
| C[C@]12CC[C@H]3[C@@H](CCC4=CC(=O)CC[C@@H]43)[C@@H]1CC[C@@H]2O | PGR | ligand displacement | – | – | IC50 | 0.0678 µM |
| COC1CCN(CCC(C#N)(c2ccccc2)c2ccccc2)CC1 | Potassium voltage-gated channel subfamily A member 3 (Kcna3, Mus musculus, UniProt P16390) | ion current, inhibitor, patch clamp | – | – | IC50 | > 100 µM |
| CCOC(=O)c1cncn1[C@H](C)c1ccccc1 | SLCO1B1 | transporter uptake, inhibitor, fluorescence | CHO | 30 min, pH 7.4 | IC50 | > 100 µM |
| Clc1cccc(N2CCNCC2)c1Cl | CHRM1 | ligand displacement, radioligand | – | cell membranes | Ki | 25.1 µM |
| Cc1nnc2n1-c1ccc(Cl)cc1C(c1ccccc1)=NC2 | Cytochrome P450 1A2 (CYP1A2, Homo sapiens, UniProt P05177) | enzyme activity, inhibitor, fluorescence | – | – | IC50 | > 100 µM |
| CCCCCCCNCCCc1ccc([N+](=O)[O-])cc1 | CHRM1 | ligand displacement, radioligand | – | – | Ki | 1.9 µM |
| CC(C)(C)[C@H](NC(=O)C(F)(F)F)C(=O)N1C[C@H]2[C@@H]([C@H]1C(=O)N[C@H](C#N)C[C@@H]1CCNC1=O)C2(C)C | Papain (Carica papaya, UniProt P00784) | enzyme activity, inhibitor | – | – | IC50 | > 10 µM |
| CCN1C[C@]2(COC)[C@H](O)C[C@H](OC)[C@@]34[C@@H]5C[C@@]6(O)[C@H](OC(=O)c7ccccc7)[C@@H]5[C@@](OC(C)=O)([C@@H]([C@H](OC)[C@H]23)[C@@H]14)[C@@H](O)[C@@H]6OC | SLCO1B1 | transporter uptake, inhibitor, fluorescence | CHO | 30 min, pH 7.4 | IC50 | > 100 µM |
| C[C@]12CC[C@H]3[C@@H](CCC4=CC(=O)CC[C@@]43C)[C@@H]1CC[C@@H]2O | PGR | ligand displacement | – | – | IC50 | > 0.5 µM |
| CC(C)(C)[C@H](NC(=O)C(F)(F)F)C(=O)N1C[C@H]2[C@@H]([C@H]1C(=O)N[C@H](C#N)C[C@@H]1CCNC1=O)C2(C)C | Cytochrome P450 3A4 (CYP3A4, Homo sapiens, UniProt P08684) | enzyme activity, inhibitor | human, liver microsomes | – | Ki | 22.6 µM |
| C[C@]1(O)CC[C@H]2[C@@H]3CCC4=CC(=O)CCC4=C3CC[C@@]21C | PGR | reporter gene, agonist | – | – | EC50 | 0.0008 µM |
